Published values of several laboratories.
Compare with care: the assays were run in different laboratories.
SLC6A2: Sodium-dependent noradrenaline transporter (SLC6A2, Homo sapiens, UniProt P23975)
Oprk1: Kappa-type opioid receptor (Oprk1, Mus musculus, UniProt P33534)
CES2: Cocaine esterase (CES2, Homo sapiens, UniProt O00748)
FPR1: fMet-Leu-Phe receptor (FPR1, Homo sapiens, UniProt P21462)
WD repeat-containing protein 91: WD repeat-containing protein 91 (Homo sapiens, UniProt A4D1P6)

Structure (SMILES) | target | assay | conditions | quantity | result
OC[C@@]12C[C@@H]1[C@@H](n1cnc3c(N[C@@H](C4CCC4)C4CC4)nc(C#Cc4ccc(Cl)s4)nc31)[C@H](O)[C@@H]2O | SLC6A2 | ligand displacement, radioligand | – | Ki | 1.8 µM
CC(C)[C@@H](CN1CCc2ccccc2C1)NC(=O)c1cccc(-c2cccc(C#N)c2)c1 | Oprk1 | ligand displacement, radioligand | – | Ki | 2.14 µM
COc1cc(Nc2c(C#N)cnc3cc(OCCCN4CCN(C)CC4)c(OC)cc23)c(Cl)cc1Cl | CES2 | enzyme activity, inhibitor, fluorescence | with preincubation | IC50 | 22 µM
N#Cc1ccc(C[C@H](NC(=O)c2cc3ccc(F)cc3[nH]2)C(=O)N2CCc3ccccc32)cc1 | FPR1 | calcium signal, agonist | – | EC50 | 23.1 µM
CCc1ccccc1/C=C1\Cc2cc(OC)c(OC)cc2C1=O | CES2 | enzyme activity, inhibitor, fluorescence | with preincubation | IC50 | 1.48 µM
CCOC(=O)[C@@]12C[C@@H]1[C@@H](n1ccc3c(NCCCCc4ccccc4)nc(C#Cc4ccccc4)nc31)[C@H](O)[C@@H]2O | SLC6A2 | ligand displacement, radioligand | – | Ki | 1.5 µM
CC(C)[C@@H](CN1CCc2ccccc2C1)NC(=O)c1cccc(-c2cccnc2)c1 | Oprk1 | ligand displacement, radioligand | – | Ki | 6.15 µM
CNC(=O)[C@@]12C[C@@H]1[C@@H](n1cnc3c(Nc4ccccc4)nc(C#Cc4ccc(Cl)s4)nc31)[C@H](O)[C@@H]2O | SLC6A2 | ligand displacement, radioligand | – | Ki | 2.5 µM
CC(C)[C@@H](CN1CCc2ccccc2C1)NC(=O)c1c(Cl)cncc1Cl | Oprk1 | ligand displacement, radioligand | – | Ki | 39.7 µM
CNc1nc(C#Cc2ccc(Cl)s2)nc2c1ncn2[C@H]1[C@H](O)[C@H](O)[C@]2(CC#N)C[C@H]12 | SLC6A2 | ligand displacement, radioligand | – | EC50 | 3.9 µM
CCn1c(=O)[nH]c2cc(C(=O)NC(c3ccc(F)cc3)c3cnn(C)c3)ccc2c1=O (stereo not shown) | WD repeat-containing protein 91 | binding, SPR | – | Kd | 3 µM
CC(C)Oc1ccc2c(=O)c(-c3ccccc3)coc2c1 | CES2 | enzyme activity, inhibitor, fluorescence | with preincubation | IC50 | > 100 µM
CNc1nc(N[C@@H]2CCc3c(C#N)cccc32)cc(-c2cccc(N3CCCC3)c2)n1 | WD repeat-containing protein 91 | binding, SPR | – | Kd | 1 µM
NCC(=O)O | ltaA (Aeromonas jandaei, UniProt O07051) | binding, absorbance | – | Kd | 11000 µM
N#Cc1ccc(C[C@@H](Nc2c(Nc3ccc(Br)cc3)c(=O)c2=O)C(=O)N2CCc3ccccc32)cc1 | FPR1 | calcium signal, agonist | – | EC50 | 32.8 µM
COc1cc2c(cc1OC)C(=O)/C(=C/C1CCCC1)C2 | CES2 | enzyme activity, inhibitor, fluorescence | with preincubation | IC50 | 6.31 µM
CNC(=O)[C@@]12C[C@@H]1[C@@H](n1cnc3c(NCc4cccc(Cl)c4)nc(C#Cc4ccc(Cl)s4)nc31)[C@H](O)[C@@H]2O | SLC6A2 | ligand displacement, radioligand | – | Ki | 2.3 µM
CN1C(C(=O)Nc2ccccn2)=C(O)c2ccccc2S1(=O)=O | CES2 | enzyme activity, inhibitor, fluorescence | with preincubation | IC50 | > 100 µM
O=C(CCNC(=O)CNC(=O)CC(c1ccccc1)(c1ccccc1)c1ccccc1)NC[C@H]1CCCN(Cc2ccc(F)cc2)C1 | Muscarinic acetylcholine receptor M5 (CHRM5, Homo sapiens, UniProt P08912) | ligand displacement, radioligand | cell membranes | IC50 | 19.4 µM
